Active and inactive are the calls of the source. The rule behind the calls is not given here.

This is an account of results in ChEMBL document CHEMBL2176939, “Rapid discovery of highly potent and selective inhibitors of histone deacetylase 8 using click chemistry to generate candidate libraries” (J Med Chem, 2012).

Data set [1] in a line: Growth inhibition of human PBMC PB-N cells incubated for 72 hrs by MTS assay. It counts as cell-based. Summed up:
(§1)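 Cells plated at 2 × 10⁵ cells/well in culture medium and exposed to inhibitor for 72 h at 37 °C under 5% CO₂. MTS was then added for 2 h, with absorbance read at 490 nm against a 650 nm reference. Wells were also read at compound addition (T₀). % growth = 100[(T − T₀)/(C − T₀)], or […]. GI₅₀ is where % growth = 50.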

A short description of data set [2]: Growth inhibition of human LAN1 cells incubated for 72 hrs by MTS assay. It is filed as functional. The settings on record: LAN1, 72 h. Summed up:
as §1

Data set [3] can be described thus: Growth inhibition of human PBMC PB-O cells incubated for 72 hrs by MTS assay. It counts as cell-based. Summed up:
as §1

In the next data set the test system is NB1. The data set is described as follows: Growth inhibition of human NB-1 cells incubated for 72 hrs by MTS assay. The settings on record: NB1, 72 h. It counts as functional. Summed up: as §1
The subject of a further data set is MT4. The data set is described as follows: Growth inhibition of human MT4 cells incubated for 72 hrs by MTS assay. The conditions noted are these: MT4, 72 h. It is filed as functional. Summed up: as §1
Another data set has as its system MT2. Kind of data set: Growth inhibition of human MT2 cells incubated for 72 hrs by MTS assay. It is filed as functional. The settings on record: MT2, 72 h. Summed up: as §1
The test system of the next data set is Jurkat. Kind of data set: Growth inhibition of human Jurkat cells incubated for 72 hrs by MTS assay. It is filed as functional. Summed up: as §1
For a further data set, the system named is HH. The data set is described as follows: Growth inhibition of human HH cells incubated for 72 hrs by MTS assay. It counts as functional. Summed up: as §1
Data set [4] has as its target Histone deacetylase (Homo sapiens) (UniProt Q13547+O15379+Q9UBN7+Q92769+Q9UQL6+Q8WUI4+Q9BY41+Q96DB2+P56524+Q9UKV0+Q969S8). Kind of data set: Inhibition of HDAC in human HeLa cells nuclear extracts at 3 uM by fluorometric assay. It counts as cell-free. Summed up:
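Total HDAC activity of HeLa nuclear extract was measured with a commercial fluorometric deacetylase kit, following the supplier's protocol. Compounds were screened at 3 μM, including crude click-reaction triazoles diluted without purification. Fluorescence was read at ex 360 / em 460 nm, and % inhibition was calculated relative to uninhibited control wells.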

Data set [5] has as its target T1, Protein deacetylase HDAC6 (Homo sapiens, UniProt Q9UBN7).
T1 sequence (Q9UBN7 whole entry): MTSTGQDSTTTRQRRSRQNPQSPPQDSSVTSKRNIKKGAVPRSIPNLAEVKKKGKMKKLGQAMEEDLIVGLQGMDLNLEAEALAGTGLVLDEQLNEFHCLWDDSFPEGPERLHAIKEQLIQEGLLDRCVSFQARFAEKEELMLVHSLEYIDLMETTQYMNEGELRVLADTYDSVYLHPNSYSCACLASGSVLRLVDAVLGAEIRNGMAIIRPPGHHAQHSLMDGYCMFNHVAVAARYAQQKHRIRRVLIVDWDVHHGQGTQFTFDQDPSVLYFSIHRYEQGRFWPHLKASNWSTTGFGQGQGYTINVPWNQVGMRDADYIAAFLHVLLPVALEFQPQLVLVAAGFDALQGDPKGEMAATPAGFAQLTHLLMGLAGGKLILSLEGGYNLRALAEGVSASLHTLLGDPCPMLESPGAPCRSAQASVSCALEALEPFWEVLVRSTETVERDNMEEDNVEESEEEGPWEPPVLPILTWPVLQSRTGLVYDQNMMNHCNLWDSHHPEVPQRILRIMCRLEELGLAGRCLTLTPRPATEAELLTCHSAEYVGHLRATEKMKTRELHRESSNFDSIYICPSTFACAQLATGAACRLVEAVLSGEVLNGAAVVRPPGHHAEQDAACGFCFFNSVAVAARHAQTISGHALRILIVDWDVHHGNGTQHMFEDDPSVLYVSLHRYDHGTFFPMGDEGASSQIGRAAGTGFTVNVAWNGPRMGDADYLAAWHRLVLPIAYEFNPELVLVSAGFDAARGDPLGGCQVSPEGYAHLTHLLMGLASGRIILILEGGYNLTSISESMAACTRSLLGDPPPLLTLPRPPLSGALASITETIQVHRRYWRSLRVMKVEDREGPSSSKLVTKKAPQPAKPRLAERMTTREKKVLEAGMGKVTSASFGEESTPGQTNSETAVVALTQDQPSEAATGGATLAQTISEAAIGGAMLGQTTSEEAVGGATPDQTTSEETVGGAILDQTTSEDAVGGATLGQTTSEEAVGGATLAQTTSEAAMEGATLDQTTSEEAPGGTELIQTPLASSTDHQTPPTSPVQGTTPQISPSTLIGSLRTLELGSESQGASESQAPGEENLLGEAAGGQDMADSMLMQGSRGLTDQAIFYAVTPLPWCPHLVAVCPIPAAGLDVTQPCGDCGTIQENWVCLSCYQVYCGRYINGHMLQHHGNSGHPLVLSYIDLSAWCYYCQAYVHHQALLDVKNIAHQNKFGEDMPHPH
Kind of data set: Inhibition of HDAC6 by fluorometric assay.

For another data set, the target named is Histone deacetylase 4 (Homo sapiens, UniProt P56524). Kind of data set: Inhibition of HDAC4 by fluorometric assay.
Histone deacetylase 4, sequence (P56524 whole entry): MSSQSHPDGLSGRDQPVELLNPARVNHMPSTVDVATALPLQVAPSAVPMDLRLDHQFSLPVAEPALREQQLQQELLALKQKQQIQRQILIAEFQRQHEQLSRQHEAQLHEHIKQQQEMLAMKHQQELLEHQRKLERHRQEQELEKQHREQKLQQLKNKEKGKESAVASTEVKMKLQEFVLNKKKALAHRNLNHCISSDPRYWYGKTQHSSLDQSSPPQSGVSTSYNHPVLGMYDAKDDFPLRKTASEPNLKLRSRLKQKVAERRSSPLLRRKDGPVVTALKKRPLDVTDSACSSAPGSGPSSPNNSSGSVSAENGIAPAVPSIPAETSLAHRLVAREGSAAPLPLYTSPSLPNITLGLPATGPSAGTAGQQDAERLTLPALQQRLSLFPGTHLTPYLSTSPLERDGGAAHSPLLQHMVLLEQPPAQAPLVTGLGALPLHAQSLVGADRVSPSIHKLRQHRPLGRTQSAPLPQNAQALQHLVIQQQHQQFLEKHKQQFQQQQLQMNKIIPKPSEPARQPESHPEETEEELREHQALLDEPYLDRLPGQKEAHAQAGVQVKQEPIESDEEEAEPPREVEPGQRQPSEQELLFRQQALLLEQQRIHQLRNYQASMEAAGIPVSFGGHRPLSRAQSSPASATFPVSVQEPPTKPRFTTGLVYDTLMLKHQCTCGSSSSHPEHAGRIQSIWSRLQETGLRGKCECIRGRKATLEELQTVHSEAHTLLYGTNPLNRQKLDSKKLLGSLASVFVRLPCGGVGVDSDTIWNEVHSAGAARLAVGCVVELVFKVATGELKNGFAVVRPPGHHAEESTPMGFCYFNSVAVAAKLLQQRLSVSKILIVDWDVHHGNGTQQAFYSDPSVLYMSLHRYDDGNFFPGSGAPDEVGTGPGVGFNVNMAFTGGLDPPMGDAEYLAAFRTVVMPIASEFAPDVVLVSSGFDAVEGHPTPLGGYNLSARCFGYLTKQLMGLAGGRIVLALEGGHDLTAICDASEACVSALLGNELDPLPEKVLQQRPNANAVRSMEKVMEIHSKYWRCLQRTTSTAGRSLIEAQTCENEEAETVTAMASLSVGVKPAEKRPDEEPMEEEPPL
Another data set has as its target T2, Histone deacetylase 8 (Homo sapiens, UniProt Q9BY41).
T2 sequence (Q9BY41 whole entry): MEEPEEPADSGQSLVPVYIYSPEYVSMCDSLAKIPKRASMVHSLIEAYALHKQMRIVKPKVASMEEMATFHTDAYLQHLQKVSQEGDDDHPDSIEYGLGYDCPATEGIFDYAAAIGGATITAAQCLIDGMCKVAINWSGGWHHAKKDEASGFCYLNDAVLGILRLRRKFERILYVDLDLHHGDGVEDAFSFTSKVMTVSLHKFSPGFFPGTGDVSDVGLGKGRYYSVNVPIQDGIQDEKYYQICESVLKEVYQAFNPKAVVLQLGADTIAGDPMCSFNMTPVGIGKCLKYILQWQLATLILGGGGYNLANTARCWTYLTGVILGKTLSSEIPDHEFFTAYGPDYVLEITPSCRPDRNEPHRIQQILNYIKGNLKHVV
The data set is described as follows: Inhibition of HDAC8 by fluorometric assay.

The target of another data set is Histone deacetylase 2 (Homo sapiens, UniProt Q92769). The data set is described as follows: Inhibition of HDAC2 by fluorometric assay.
Histone deacetylase 2, sequence (Q92769 whole entry): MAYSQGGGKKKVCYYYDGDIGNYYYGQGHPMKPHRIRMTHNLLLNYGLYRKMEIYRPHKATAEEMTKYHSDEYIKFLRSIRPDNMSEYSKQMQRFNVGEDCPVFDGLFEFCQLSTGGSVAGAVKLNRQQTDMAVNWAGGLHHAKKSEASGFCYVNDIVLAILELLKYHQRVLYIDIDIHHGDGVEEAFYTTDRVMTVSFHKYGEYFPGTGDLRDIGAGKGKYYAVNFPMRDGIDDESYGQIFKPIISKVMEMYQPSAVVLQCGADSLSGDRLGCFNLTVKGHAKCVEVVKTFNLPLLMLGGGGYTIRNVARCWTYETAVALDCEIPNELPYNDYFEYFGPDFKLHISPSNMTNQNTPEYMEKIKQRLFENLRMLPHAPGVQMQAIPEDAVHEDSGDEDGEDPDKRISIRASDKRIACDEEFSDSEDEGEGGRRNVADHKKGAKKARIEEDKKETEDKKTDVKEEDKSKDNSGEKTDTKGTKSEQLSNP
The target of a further data set is Histone deacetylase 1 (Homo sapiens, UniProt Q13547). Kind of data set: Inhibition of HDAC1 by fluorometric assay.
Histone deacetylase 1, sequence (Q13547 whole entry): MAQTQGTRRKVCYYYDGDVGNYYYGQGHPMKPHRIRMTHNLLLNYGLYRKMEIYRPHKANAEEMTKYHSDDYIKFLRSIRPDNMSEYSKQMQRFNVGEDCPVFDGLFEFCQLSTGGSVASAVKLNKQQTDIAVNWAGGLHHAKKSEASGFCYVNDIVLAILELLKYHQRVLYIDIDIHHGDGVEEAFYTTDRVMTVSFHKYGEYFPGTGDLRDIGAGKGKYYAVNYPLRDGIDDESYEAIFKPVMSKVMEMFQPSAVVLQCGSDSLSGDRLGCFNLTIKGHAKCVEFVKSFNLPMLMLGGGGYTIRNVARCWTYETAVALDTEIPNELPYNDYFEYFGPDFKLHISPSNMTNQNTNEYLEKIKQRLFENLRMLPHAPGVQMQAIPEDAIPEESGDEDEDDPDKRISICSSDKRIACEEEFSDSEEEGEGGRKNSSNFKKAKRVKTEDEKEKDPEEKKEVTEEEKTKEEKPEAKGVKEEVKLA
A further data set addresses Histone deacetylase. Kind of data set: Inhibition of HDAC in human HeLa cells nuclear extracts by fluorometric assay. It counts as cell-based.

As to `COc1ccc(Cn2ccc3ccc(C(=O)NO)cc32)cc1`, the GI50 at 72 h is greater than 100 µM in [1] and 97 µM in data set [3]. Besides, the concentration for 50% growth inhibition (GI50) was 3.9 µM in data set [2]; 14 µM in the data set on NB1; 25 µM in the data set with MT4; 15 µM in the data set with MT2; 11 µM in the data set on Jurkat; greater than 100 µM in the data set with HH.

For `O=C(NO)c1cccc(-c2cn(Cc3ccccc3)nn2)c1`, the inhibition entry in data set [4] was “inactive”. In addition, the half-maximal inhibitory concentration (IC50) in data set [5] was determined as 7.9 µM; against Histone deacetylase 4, 30 µM; against Histone deacetylase 8 it was 0.35 µM; against Histone deacetylase 2, 65 µM; at Histone deacetylase 1, 41 µM; against Histone deacetylase, 37 µM.

With `O=C(NO)c1cccc(-c2cn(CCc3ccccc3)nn2)c1`, the inhibition entry in [4] was “inactive”. Further, the concentration for 50% growth inhibition (GI50) at 72 h in data set [1] and in data set [3] was greater than 100 µM throughout. Besides, the GI50 in data set [2] was 27 µM; in the data set with NB1, 39 µM; in the data set with MT4, 30 µM; in the data set with MT2, 19 µM; in the data set on Jurkat, 11 µM; in the data set with HH, 79 µM. The IC50 was 3.2 µM in data set [5]; greater than 100 µM against Histone deacetylase 4; 0.18 µM against Histone deacetylase 8; 76 µM on Histone deacetylase 2; greater than 100 µM against Histone deacetylase 1; 23 µM on Histone deacetylase.

Regarding `O=C(NO)c1cccc(-c2cn(CSc3ccccc3)nn2)c1`, the inhibition result in data set [4] is “inactive”. The concentration for 50% growth inhibition (GI50) at 72 h in data set [1] and in [3] was greater than 100 µM in each case. In addition, the GI50 stood at 6.4 µM in data set [2]; 12 µM with NB1; 15 µM in the data set on MT4; 11 µM in the data set with MT2; 7.6 µM with Jurkat; 23 µM in the data set on HH.

Consider `O=C(NO)c1cccc(-c2cn(CCc3ccsc3)nn2)c1`, for which the inhibition entry in data set [4] was “inactive”. The half-maximal inhibitory concentration (IC50) is 1.1 µM in [5]; greater than 100 µM at Histone deacetylase 4; 0.1 µM on Histone deacetylase 8; greater than 100 µM against Histone deacetylase 2; greater than 100 µM against Histone deacetylase 1; 44 µM on Histone deacetylase.
